Results taken from ChEMBL document CHEMBL5678799 (Biochem J, 2009).
Activity calls are given as the source filed them. The rule behind the calls is not given here.

What was measured:
[1] = molecular target: Vascular endothelial growth factor receptor 1 (Homo sapiens) (UniProt P17948); assay: Inhibition of recombinant human N-terminal GST-tagged VEGFR1 (784 to 1338 residues) expressed in baculovirus infected Sf21 cells assessed as remaining activity at 1 uM using KKKSPGEYVNIEFG as substrate incubated for 30 mins in presence of [gamma-33P]ATP by filter binding assay relative to control
Summary of the method: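 Panel assays were run for 30 min at 21 °C, within the linear range for time and enzyme. […] Results are percent activity remaining relative to compound-free control, averaged from triplicate ± S.D.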

[2] = molecular target: T1, mTORC1 (Homo sapiens) (UniProt P42345+Q8N122+Q9BVC4); details: HEK293, dose 30.0 nM, time 30.0 min
T1 sequence (Q8N122 whole entry, looked up, other chains not shown): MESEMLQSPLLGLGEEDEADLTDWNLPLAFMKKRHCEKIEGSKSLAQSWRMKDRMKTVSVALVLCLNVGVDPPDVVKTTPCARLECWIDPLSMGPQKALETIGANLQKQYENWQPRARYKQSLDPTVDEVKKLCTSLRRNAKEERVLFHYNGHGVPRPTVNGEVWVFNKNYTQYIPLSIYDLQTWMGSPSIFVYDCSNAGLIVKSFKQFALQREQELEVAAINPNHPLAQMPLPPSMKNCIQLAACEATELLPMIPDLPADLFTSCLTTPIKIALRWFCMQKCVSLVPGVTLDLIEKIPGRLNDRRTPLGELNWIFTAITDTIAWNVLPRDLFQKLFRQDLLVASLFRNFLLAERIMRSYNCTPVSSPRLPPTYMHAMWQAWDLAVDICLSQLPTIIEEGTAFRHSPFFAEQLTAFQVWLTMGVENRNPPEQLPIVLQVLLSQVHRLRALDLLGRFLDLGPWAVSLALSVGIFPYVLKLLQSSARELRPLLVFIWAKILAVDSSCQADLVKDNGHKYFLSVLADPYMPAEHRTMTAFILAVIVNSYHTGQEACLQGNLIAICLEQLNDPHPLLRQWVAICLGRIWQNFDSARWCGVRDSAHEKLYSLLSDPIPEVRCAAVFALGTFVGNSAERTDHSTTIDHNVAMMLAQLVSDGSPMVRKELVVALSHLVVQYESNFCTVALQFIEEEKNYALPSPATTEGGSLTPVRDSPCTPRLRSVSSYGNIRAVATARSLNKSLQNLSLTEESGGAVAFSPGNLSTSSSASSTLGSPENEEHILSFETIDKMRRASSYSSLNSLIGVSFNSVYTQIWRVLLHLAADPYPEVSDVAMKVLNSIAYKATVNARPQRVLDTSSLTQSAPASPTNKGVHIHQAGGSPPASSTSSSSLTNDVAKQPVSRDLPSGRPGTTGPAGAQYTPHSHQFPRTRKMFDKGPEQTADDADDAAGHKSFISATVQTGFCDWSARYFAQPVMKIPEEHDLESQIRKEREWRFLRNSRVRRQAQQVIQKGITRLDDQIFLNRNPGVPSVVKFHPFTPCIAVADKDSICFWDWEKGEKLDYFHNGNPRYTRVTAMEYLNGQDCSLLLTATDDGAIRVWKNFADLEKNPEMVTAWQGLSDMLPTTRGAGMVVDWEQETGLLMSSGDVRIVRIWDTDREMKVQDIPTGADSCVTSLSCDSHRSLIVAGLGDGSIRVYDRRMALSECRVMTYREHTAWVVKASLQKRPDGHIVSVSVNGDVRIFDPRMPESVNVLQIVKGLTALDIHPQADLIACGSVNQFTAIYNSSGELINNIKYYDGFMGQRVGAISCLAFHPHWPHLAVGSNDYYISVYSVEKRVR
T1 sequence (Q9BVC4 whole entry, looked up, other chains not shown): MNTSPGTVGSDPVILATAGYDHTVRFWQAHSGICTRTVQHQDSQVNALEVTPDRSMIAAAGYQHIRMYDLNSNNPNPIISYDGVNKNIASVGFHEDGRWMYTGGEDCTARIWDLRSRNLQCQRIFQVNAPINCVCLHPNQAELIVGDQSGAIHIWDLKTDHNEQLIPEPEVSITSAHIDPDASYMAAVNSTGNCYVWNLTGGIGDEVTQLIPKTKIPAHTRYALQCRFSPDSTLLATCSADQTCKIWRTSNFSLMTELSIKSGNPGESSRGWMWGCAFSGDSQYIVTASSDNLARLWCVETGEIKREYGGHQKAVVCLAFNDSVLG

[3] = species on record: Homo sapiens; assay: Inhibition of choline kinase (unknown origin) assessed as remaining activity at 1 uM using choline as substrate incubated for 30 mins in presence of ATP by Kinase Glo assay relative to control
Summary of the method: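 Choline kinase assayed with 1 mM choline, 1 μM ATP in 25 mM glycine/NaOH pH 8.5, 67 mM KCl, 5 mM MgCl2, 1 mM DTT, 30 min at room temperature. Stopped with Kinase-Glo Plus, luminescence read after 10 min. Activity relative to control, triplicate.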

[4] = molecular target: 3-phosphoinositide-dependent protein kinase 1 (Homo sapiens) (UniProt O15530); assay: Inhibition of recombinant human His6-tagged PDK1 (52 to 556 residues) expressed in baculovirus infected Sf21 cells assessed as remaining activity at 1 uM using PDKtide as substrate incubated for 30 mins in presence of [gamma-33P]ATP by filter binding method relative to control
Summary of the method: (§1)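 Robotic radiometric panel assay, 30 min at room temperature (21 °C), with 10 mM magnesium acetate. […] Compound at 1 or 10 µM. Residual activity expressed relative to compound-free control; triplicate average ± S.D.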

[5] = tested on: Serine/threonine-protein kinase Sgk1 (Homo sapiens), O00141 [S422D]; assay: Inhibition of recombinant human His6-tagged SGK1 S422D mutant (60 to 431 residues) expressed in baculovirus infected Sf21 cells assessed as remaining activity at 1 uM using GRPRTSSFAEGKK as substrate incubated for 30 mins in presence of [gamma-33P]ATP by filter binding method relative to control
Serine/threonine-protein kinase Sgk1 (Homo sapiens), O00141 [S422D], sequence (O00141 whole entry S422D, the tested form may be a part): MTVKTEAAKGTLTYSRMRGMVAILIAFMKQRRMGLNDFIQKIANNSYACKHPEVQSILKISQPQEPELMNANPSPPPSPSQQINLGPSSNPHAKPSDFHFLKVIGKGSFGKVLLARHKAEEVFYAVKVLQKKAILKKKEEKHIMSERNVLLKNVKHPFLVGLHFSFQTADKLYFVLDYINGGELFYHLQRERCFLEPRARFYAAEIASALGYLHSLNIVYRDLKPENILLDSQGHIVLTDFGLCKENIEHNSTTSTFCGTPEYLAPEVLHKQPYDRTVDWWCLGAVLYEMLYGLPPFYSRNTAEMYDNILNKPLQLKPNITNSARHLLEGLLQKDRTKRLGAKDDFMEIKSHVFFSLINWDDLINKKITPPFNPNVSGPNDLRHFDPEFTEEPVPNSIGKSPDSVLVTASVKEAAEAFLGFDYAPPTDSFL
Summary of the method: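 Incubations ran robotically for 30 min at room temperature (21 °C) under linear conditions. Results are percent activity remaining versus controls without compound, as the mean of triplicates ± S.D.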

[6] = molecular target: Sphingosine kinase 1 (Homo sapiens) (UniProt Q9NYA1); assay: Inhibition of SPHK1 (unknown origin) assessed as remaining activity at 10 uM using sphingosine as substrate incubated for 30 mins in presence of ATP relative to control
Summary of the method: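 SPHK1 assayed with 10 μM sphingosine, 10 μM ATP in 50 mM Tris/HCl pH 7.5, 150 mM NaCl, 5 mM MgCl2, 1 mM EGTA, 1 mM DTT, 30 min at room temperature. ATP remaining read by Kinase-Glo Plus luminescence after 10 min. Activity as % of control, triplicate.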

[7] = molecular target: Serine/threonine-protein kinase pim-3 (Homo sapiens) (UniProt Q86V86); assay: Inhibition of recombinant human N-terminal His6-tagged PIM3 (2 to 326 residues) expressed in baculovirus infected Sf21 cells assessed as remaining activity at 1 uM using RSRHSSYPAGT as substrate incubated for 30 mins in presence of [gamma-33P]ATP by filter binding method relative to control
[8] = molecular target: Ribosomal protein S6 kinase alpha-5 (Homo sapiens) (UniProt O75582); assay: Inhibition of recombinant human His6-tagged MSK1 (2 to 802 residues) expressed in baculovirus infected Sf21 cells assessed as remaining activity at 10 uM using GRPRTSSFAEGKK as substrate incubated for 30 mins in presence of [gamma-33P]ATP by filter binding method relative to control; summary of the method: as §1
Ribosomal protein S6 kinase alpha-5 (Homo sapiens), sequence (O75582 whole entry, looked up, the tested form may be a part): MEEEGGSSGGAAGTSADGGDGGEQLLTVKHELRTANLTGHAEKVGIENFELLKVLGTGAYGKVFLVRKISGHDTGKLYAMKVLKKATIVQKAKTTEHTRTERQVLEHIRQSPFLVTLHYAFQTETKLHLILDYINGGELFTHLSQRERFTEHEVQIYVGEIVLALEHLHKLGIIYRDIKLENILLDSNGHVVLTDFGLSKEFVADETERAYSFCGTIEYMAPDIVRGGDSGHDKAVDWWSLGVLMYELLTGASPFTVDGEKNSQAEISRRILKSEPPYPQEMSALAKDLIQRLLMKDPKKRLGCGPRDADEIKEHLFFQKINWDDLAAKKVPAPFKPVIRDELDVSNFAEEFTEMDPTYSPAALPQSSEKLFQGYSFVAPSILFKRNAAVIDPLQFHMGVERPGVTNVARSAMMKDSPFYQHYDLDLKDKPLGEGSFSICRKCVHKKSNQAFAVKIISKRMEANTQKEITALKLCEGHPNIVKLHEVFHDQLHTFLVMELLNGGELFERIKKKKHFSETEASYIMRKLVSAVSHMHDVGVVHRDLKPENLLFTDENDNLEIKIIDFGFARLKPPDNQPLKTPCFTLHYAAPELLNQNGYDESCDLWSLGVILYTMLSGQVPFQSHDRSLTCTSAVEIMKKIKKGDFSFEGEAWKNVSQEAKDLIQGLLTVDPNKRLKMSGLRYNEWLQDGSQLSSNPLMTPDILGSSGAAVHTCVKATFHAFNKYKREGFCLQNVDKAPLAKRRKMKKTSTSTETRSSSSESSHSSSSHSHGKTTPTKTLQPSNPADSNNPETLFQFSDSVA

[9] = tested on: MEF; assay: Inhibition of mTORC2 in serum starved mLST8 knockout MEF cells assessed as reduction IGF1-stimulated AKT phosphorylation at Thr308 residue at 100 to 1000 nM incubated for 20 mins by immunoblot analysis; assay type: cell-based; details: Mus musculus, dose 100-1000 nM
Summary of the method: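 Serum withdrawn 16 h. Inhibitor or vehicle given 30 min before stimulation with 50 ng/ml IGF-1 for 20 min. Lysed in Tris lysis buffer and immunoblotted for Akt Thr308 phosphorylation with ECL detection. Applies to HEK-293 and to wild-type, Rictor, Sin1 or mLST8 knockout MEFs. Three independent experiments.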

[10] = tested on: MEF; assay: Growth inhibition of MEF cells assessed reduction in cell viability at 3 uM incubated for 1 to 3 days by crystal violet staining based assay; assay type: toxicity; details: mouse, time 1-3 day
Summary of the method: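 MEFs seeded at 20000 cells per 1.91 cm2 well, grown overnight in 10% foetal bovine serum, then cultured 1, 2 or 3 days with 3 μM inhibitor, 100 nM rapamycin or DMSO. Medium changed every 24 h with freshly dissolved inhibitors. Cells fixed in 4% paraformaldehyde, stained with 0.1% Crystal Violet, dye extracted in 10% acetic acid, A590 read. Quadruplicate wells, expressed as % of DMSO control.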

[11] = tested on: MEF; assay: Induction of cell cycle arrest in mLST8 knockout MEF cells assessed as accumulation at G1 phase at 3 uM incubated for 1 to 3 days by propidium iodide staining based flow cytometric analysis (reference value: 22.2 +/- 0.59%); assay type: toxicity; details: mouse, time 1-3 day
[12] = molecular target: Phosphatidylinositol 4-phosphate 3-kinase C2 domain-containing subunit beta (Homo sapiens) (UniProt O00750); assay: Inhibition of PI3KC2beta (unknown origin) assessed as remaining activity at 1 uM using phosphatidylinositol as substrate incubated for 30 mins in presence of ATP relative to control
Phosphatidylinositol 4-phosphate 3-kinase C2 domain-containing subunit beta (Homo sapiens), sequence (O00750 whole entry, the tested form may be a part): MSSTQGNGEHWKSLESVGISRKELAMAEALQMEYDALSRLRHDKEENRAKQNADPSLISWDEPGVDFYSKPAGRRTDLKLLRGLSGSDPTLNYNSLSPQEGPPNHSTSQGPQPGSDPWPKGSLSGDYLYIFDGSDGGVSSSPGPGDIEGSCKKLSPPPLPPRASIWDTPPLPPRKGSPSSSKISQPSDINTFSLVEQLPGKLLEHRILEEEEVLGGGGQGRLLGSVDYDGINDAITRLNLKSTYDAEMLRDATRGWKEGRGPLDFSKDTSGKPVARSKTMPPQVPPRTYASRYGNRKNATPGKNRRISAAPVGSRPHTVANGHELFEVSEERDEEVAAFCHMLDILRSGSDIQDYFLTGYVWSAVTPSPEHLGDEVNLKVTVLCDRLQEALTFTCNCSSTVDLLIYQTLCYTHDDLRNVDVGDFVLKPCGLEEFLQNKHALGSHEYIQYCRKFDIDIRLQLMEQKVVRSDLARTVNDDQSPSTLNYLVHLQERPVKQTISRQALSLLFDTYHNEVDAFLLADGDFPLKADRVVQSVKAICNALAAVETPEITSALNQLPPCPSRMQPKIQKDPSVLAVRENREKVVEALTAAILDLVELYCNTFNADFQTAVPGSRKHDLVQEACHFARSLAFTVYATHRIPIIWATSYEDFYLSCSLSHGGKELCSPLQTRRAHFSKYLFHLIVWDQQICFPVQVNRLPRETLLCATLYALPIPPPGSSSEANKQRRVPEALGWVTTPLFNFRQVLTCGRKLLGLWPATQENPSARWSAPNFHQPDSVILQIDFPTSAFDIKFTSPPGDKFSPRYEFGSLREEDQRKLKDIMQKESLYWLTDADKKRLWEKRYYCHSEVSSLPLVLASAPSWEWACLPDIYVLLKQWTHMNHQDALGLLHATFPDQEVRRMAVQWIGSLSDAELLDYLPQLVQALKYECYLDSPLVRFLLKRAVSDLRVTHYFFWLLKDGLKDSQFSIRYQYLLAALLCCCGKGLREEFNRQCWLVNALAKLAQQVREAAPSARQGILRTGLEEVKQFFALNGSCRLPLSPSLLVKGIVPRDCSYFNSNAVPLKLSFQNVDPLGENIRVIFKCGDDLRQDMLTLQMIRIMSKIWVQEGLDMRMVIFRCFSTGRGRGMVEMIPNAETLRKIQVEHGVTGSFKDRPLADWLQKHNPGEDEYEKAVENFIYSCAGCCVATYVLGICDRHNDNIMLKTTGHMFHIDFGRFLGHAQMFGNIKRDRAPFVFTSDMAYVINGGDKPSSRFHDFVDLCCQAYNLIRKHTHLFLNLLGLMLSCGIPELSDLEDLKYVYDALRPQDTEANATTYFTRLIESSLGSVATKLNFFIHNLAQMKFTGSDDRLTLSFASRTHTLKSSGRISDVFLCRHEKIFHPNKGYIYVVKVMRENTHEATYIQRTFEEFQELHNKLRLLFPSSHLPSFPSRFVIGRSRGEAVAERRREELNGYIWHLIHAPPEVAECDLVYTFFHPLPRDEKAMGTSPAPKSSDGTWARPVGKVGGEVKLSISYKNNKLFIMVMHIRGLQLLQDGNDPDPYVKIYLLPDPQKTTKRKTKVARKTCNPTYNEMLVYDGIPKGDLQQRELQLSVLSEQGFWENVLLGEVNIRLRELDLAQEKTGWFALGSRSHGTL
Summary of the method: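 PI3KC2β assayed with 20 μM phosphatidylinositol, 0.2 mM ATP, 2 mM MgCl2, in Tris/HCl pH 7.5 with CHAPS, 30 min at room temperature. Stopped with EDTA, product detected by time-resolved FRET competition with PtdIns3P–biotin and SGK PX domain. Activity as % of no-compound control, triplicate.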

[13] = molecular target: T1, mTORC1 (Homo sapiens); details: HEK293, dose 100-300 nM, time 30.0 min
[14] = molecular target: Serine/threonine-protein kinase mTOR (Mus musculus) (UniProt Q9JLN9); assay: Inhibition of mTOR in MEF cells assessed as reduction in 4E-BP1 phosphorylation at T37/46 residues at 1 uM incubated for 30 mins by immunoblot analysis; assay type: cell-based
Summary of the method: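 Cells (MEFs, wild-type or knockout, or HeLa) kept in 10% serum, then exposed 30 min to inhibitor or vehicle at the stated level. Washed twice in ice-cold PBS and lysed in Tris lysis buffer with CHAPS, phosphatase and protease inhibitors. Lysates cleared at 18000 g and immunoblotted with phospho-specific antibodies and ECL detection. Blots are representative of three experiments.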

Q: With `COc1ccc(-c2ccc3c(N4CCOCC4)nc(N4C[C@@H](C)O[C@@H](C)C4)nc3n2)cc1CO` [Ku-0063794] as the compound, how does the Activity [1] read?
A: The Activity was 92%.

Q: And the inhibition [2]?
A: Its inhibition is 90%.

Q: What about the Activity [3] of the same compound?
A: Its Activity is 102%.

Q: What about the Activity [4] of the same compound?
A: The Activity was 89%.

Q: What about the Activity [5] of the same compound?
A: The Activity was 76%.

Q: And the Activity [6]?
A: Its Activity is 99%.

Q: And the Activity [7]?
A: The Activity was 114%.

Q: What about the Activity [8] of the same compound?
A: The Activity was 117%.

Q: What about the inhibition [9] of the same compound?
A: The inhibition was “Active”.

Q: And the “growth inhibition (GI)” value [10]?
A: The value was “Toxic”.

Q: And the Activity [11]?
A: Its Activity is 47.3%.

Q: And the Activity [12]?
A: The Activity was 126%.

Q: And the inhibition [13]?
A: Its inhibition is 100%.

Q: And the inhibition [14]?
A: Its inhibition is “Active”.
